Biological target: Delta(7)-sterol 5(6)-desaturase
Assay: Inhibition of 5-Desaturase involved in ergosterol biosynthesis
Set-up: species or system Saccharomyces cerevisiae
In short: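 Microsomal Δ7-sterol 5-desaturase from aerobically grown S. cerevisiae (37 °C, YPD). Cells bead-disrupted in 0.1 M Tris-HCl pH 7.4, 94500g pellet, desalted on Sephadex G-50. Incubated with Tween 20, FeCl3, NADPH and [5α,6α-3H]-7,22(E)-ergostadien-3β-ol with varied inhibitor, all else held constant. Alkali quench, EtOAc extraction, aqueous 3H2O scintillation-counted. IC50 from inverse velocity vs inhibitor concentration; mean of ≥2 experiments.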

Compound | IC50 [µM]
C[C@]12CC[C@H](O)C[C@]1(O)CC=C1CCC12 (some centres not stated) | 148
C[C@]12CC[C@H](O)C[C@@H]1[C@@H](O)C=C1CCC12 (some centres not stated) | 47
C[C@]12CC[C@H](O)C[C@]1(O)[C@H](O)C=C1CCC12 (some centres not stated) | 96
C[C@]12CC[C@H](O)C[C@]1(C#N)CC=C1CCC12 (some centres not stated) | 131
C[C@]12CC[C@H](O)C[C@]1(O)[C@@H](O)C=C1CCC12 (some centres not stated) | 149
C[C@]12CC[C@H](O)C[C@]1(C=O)CC=C1CCC12 (some centres not stated) | 116
C[C@]12CC[C@H](O)C[C@]1(CO)CC=C1CCC12 (some centres not stated) | 112
C[C@]12CC[C@H](O)C[C@]1(S)CC=C1CCC12 (some centres not stated) | 80
C[C@]12CC[C@H](O)C[C@]1(C(N)=O)CC=C1CCC12 (some centres not stated) | 114
C[C@]12CC[C@H](O)[C@H]3O[C@]31CC=C1CCC12 (some centres not stated) | 66
C[C@]12CC[C@H](O)C[C@]1(C(=O)O)CC=C1CCC12 (some centres not stated) | 111
C[C@]12CC[C@H](O)C[C@]1(/C=N/O)CC=C1CCC12 (some centres not stated) | 136
